Compound activity: PubChem, several laboratories
Compounds with a hit are over-represented: about 2.6% of the library has one in this group of screens.
Runt-SMMHC FRET – inhibitors of human RUNX1 Runt domain binding to CBFb-SMMHC | inhibition, % at 20 µM | Cerulean-Runt/Venus-CBFb-SMMHC FRET ratio 530/480, 1 h | Q01196+Q13951 | actives 0.74% (n = 220,000);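 active means mean inhibition across duplicate retests at 20 µM reaching about 50%, limit read from the data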;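 further: 0% = DMSO wells and 100% = wells with excess untagged CBFb-SMMHC; inhibitors lower the FRET ratio by blocking Runt binding to CBFb-SMMHC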
Target sequence (Q01196 whole entry, looked up, the tested form may be a part): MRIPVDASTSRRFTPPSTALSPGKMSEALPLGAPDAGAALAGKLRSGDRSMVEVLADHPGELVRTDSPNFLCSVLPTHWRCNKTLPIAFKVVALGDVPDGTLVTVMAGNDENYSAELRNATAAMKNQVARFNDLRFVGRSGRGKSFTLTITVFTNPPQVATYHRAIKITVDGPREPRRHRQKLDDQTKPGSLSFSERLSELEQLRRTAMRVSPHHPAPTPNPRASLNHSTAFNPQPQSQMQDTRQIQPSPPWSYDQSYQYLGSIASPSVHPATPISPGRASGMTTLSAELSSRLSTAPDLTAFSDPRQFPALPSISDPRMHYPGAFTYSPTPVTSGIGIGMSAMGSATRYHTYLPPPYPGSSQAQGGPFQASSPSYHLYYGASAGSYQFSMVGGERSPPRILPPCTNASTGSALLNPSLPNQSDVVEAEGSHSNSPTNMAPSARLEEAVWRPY
Target sequence (Q13951 whole entry, looked up, the tested form may be a part): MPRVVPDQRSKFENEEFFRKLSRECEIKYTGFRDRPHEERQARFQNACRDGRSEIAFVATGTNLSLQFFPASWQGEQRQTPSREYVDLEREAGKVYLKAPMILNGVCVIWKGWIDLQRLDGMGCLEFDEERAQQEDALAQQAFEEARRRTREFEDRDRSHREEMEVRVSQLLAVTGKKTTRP
VIM-2 inhibitor – blocks Pseudomonas aeruginosa VIM-2 metallo-beta-lactamase. purified VIM-2, nitrocefin hydrolysis, epi-absorbance fluorescence. inhibition, % at 5.6 µM. actives 0.89% (n = 290,000). AID 1527;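 active means inhibition above the mean of all tested compounds plus 3 SD, cutoff set per screening run, cut at about 7.5% in these data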;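 further: red hydrolysis product quenches plate fluorescence so inhibitors raise well fluorescence; 0% = enzyme with DMSO and 100% = DMSO without enzyme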
Runt-CBFb FRET – Runt domain-CBFb interaction inhibition | actives 0.46% (n = 220,000) | Cerulean-Runt/Venus-CBFb FRET ratio 530/480, 1 h | AID 1496 | inhibition, % at 20 µM | Q01196+Q13951;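 active means inhibition over about 50% at 20 µM in the single-dose screen, limit read from the data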;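 further: 0% = DMSO wells and 100% = excess unlabeled CBFb competitor control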
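Buffer or medium: Tris pH 7.5 buffer with BSA. Assay system: Cerulean-labeled Runt domain protein. Amount: each fluorescent fusion protein 100 nM. Read-out basis: loss of energy transfer signal. Incubation: 1 h compound exposure, room temperature. Probe or stimulus: Venus-CBFb binding partner, 100 nM. Detection: FRET, excitation 422 nm, emission at 530 and 480 nm.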
RanGTP-Impb inh – disruptors of Ran-importin-beta complex formation – biochemical, FRET, CFP-Ran, YFP-importin-beta, homogeneous, primary screen; actives 1.1% (n = 300,000); cell-free CFP-Ran/YFP-importin-beta FRET ratio; inhibition, % (concentration not given with the values);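 active means more than half of the replicate wells show a fall in the fluorescence ratio signal beyond about 16%, limit read from the data, passing the limit was not always enough; inconclusive means exactly half of the replicate wells pass the set limit; inactive means fewer than half of replicates pass the limit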;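 further: 0% = DMSO wells and 100% = Ran loaded with GDP instead of GTP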
IMP-1 inh-1 – blocks Pseudomonas aeruginosa IMP-1 metallo-beta-lactamase; purified IMP-1, nitrocefin hydrolysis, epi-absorbance fluorescence; inhibition, % at 5.6 µM; actives 0.45% (n = 290,000); AID 1556;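 active means inhibition above the mean plus 3 SD of all compounds in the same screening run, cut at about 4.5% in these data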;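 further: 0% = IMP-1 with DMSO and 100% = DMSO wells lacking enzyme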
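Material – recombinant IMP-1 enzyme, purified · Amount – IMP-1 0.2 nM before substrate addition · Medium – HEPES buffer pH 7.1 with ZnSO4 and Brij 35 · Timing – 25 °C, 15 min preincubation, 25 min reaction · Measured by – plate fluorescence quenching by hydrolysis product, ex 480/em 530 nm · Read-out – percent enzyme inhibition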
IMP-1 inh-2 – blocks IMP-1 metallo-beta-lactamase in VIM-2 selectivity screen | shares compounds with VIM-2 inhibitor | 1,300 tested, under 10 active | inhibition, % at 5.6 µM | purified IMP-1, nitrocefin hydrolysis, epi-absorbance fluorescence; call rule not given here;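 further: 0% = enzyme with vehicle and 100% = vehicle without enzyme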
VIM-2 FRET ctr – inhibits VIM-2 in FRET assay to exclude epi-absorbance artifacts; shares compounds with VIM-2 inhibitor; purified VIM-2, CCF2 FRET substrate hydrolysis; inhibition, % at 5.6 µM; actives 23% (n = 1,300); AID 1857;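 active means inhibition above the mean of all tested compounds plus 3 SD, cut at about 19% in these data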;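 further: 0% = VIM-2 plus DMSO and 100% = no enzyme wells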
TEM-1 counter – blocks E. coli TEM-1 beta-lactamase in VIM-2 selectivity screen. actives 3% (n = 1,300). inhibition, % at 5.6 µM. Purified TEM-1, nitrocefin hydrolysis, epi-absorbance fluorescence. shares compounds with VIM-2 inhibitor. AID 1866;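 active means inhibition above that campaign's mean inhibition plus 3 SD, cut at about 0.46% in these data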;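 further: 0% = TEM-1 with DMSO and 100% = TEM-1 with 100 µM potassium clavulanate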
VIM-2 confirm 2 – confirmation of P. aeruginosa VIM-2 metallo-beta-lactamase inhibitors; inhibition, % at 5.6 µM; AID 2187; actives 96% (n = 1,300); shares compounds with VIM-2 inhibitor; purified VIM-2, nitrocefin hydrolysis, epi-absorbance;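 active means inhibition of the VIM-2 beta-lactamase enzyme above about 11% from the earlier first-round screen, limit read from the data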;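 further: 0% = VIM-2 with DMSO and 100% = buffer wells without enzyme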
* marks the source's active call; other numbers are inactive results; ? = inconclusive; . = not tested or not shown.

SMILES | Runt-SMMHC FRET | VIM-2 inhibitor | Runt-CBFb FRET | RanGTP-Impb inh | IMP-1 inh-1 | IMP-1 inh-2 | VIM-2 FRET ctr | TEM-1 counter | VIM-2 confirm 2
O=C(c1cnc2n(c1=O)CCS2)N1CCN(c2ccccc2Cl)CC1 | -2 | -2 | 1 | . | -2 | . | . | . | .
CCCOc1ccc(C(=O)Nc2ccc3c(c2)OCCO3)cc1 | . | -3 | . | 7 | -5 | . | . | . | .
Cc1nn(-c2ccccc2)c(Cl)c1C(=O)OCC(=O)NCCc1ccccc1 | . | 1 | . | ? | 1 | . | . | . | .
C[N+]1(CC(=O)NNc2c3ccccc3nc3ccccc23)CCOCC1 | 14 | 21* | 4 | 2 | -4 | -5 | 3 | -10 | 33*
N#Cc1c2c(c(NCCCN3CCOCC3)n3c1nc1ccccc13)CCC2 | 37 | 14* | 12 | -3 | -1 | -2 | -6 | -9 | 38*
FC(F)(F)c1nnc2c(Sc3ccccc3)nc3ccccc3n12 | 10 | 1 | 4 | 6 | 1 | . | . | . | .
CN(CCO)c1ccc(-c2nn(C)c(=O)c3ccccc23)cc1[N+](=O)[O-] | 1 | 17* | -1 | -2 | -4 | -4 | -1 | -8 | 41*
COC(=O)c1ccsc1NC(=O)CCS(=O)(=O)c1ccccc1 | . | -2 | . | 6 | 1 | . | . | . | .
Cc1cccc(-c2cc3nc(C)cc(NCCCn4ccnc4)n3n2)c1 | 0 | 48* | -1 | -2 | -1 | -1 | -15 | -6 | 60*
Cc1c(C)c2ccc(OCC(=O)NCCCn3ccnc3)c(C)c2oc1=O | . | 42* | . | 5 | 1 | -4 | -4 | -12 | 49*
CCOC(=O)c1c[nH]n(-c2ccccc2)c1=O | -2 | -2 | -1 | 8 | -2 | . | . | . | .
CCOC(=O)C1(CCOc2ccccc2)CCN(Cc2ccc(O)c(OCC)c2)CC1 | . | -1 | . | -1 | -2 | . | . | . | .
O=C(O)c1ccc2c(c1)C(=O)N(c1ccc(OCc3ccccc3)cc1)C2=O | . | -1 | . | ? | -2 | . | . | . | .
Cc1cccn2c(=O)c3cc(C(=O)NCCCN4CCCC4=O)n(C)c3nc12 | 6 | 17* | 0 | 1 | -1 | -2 | -8 | 1.2* | 26*
CNC[C@H](CC1CCCCC1)NC[C@H](CO)NCCc1cccc(C(F)(F)F)c1 | . | 21* | . | -3 | -1 | -3 | -5 | -6 | 30*
COc1cc([N+](=O)[O-])ccc1-c1ccc(/C=N\n2cnnc2)o1 | . | 45* | . | -5 | 0 | -2 | -2 | -2 | 45*
Oc1c(Br)cc(/C=N/n2c(-c3ccccc3)n[nH]c2=S)cc1Br | . | 27* | . | 0 | -5 | -2 | 50* | -7 | 39*
COc1ccc(CN(CC(=O)NCc2ccccc2)C(=O)CCC(=O)Nc2ccccn2)cc1 | . | 0 | . | 4 | 1 | . | . | . | .
O=c1c2ccccc2nc2c3ccccc3c(NCCN3CCOCC3)nn12 | -8 | 18* | 2 | -6 | -1 | -4 | 1 | -6 | 28*
O=C(c1ccc(Br)cc1)N1CCC(C(=O)N2CCN(Cc3ccccc3)CC2)CC1 | . | -3 | . | 1 | -3 | . | . | . | .
COc1cc2c(cc1OC)/C(=C/C(=O)c1ccc(F)cc1)NCC2 | . | 14* | . | -2 | -2 | -3 | -5 | -6 | 19*
CC1CC(C)CN(c2ccc([N+](=O)[O-])cc2-c2nn[nH]n2)C1 (stereo not given) | -5 | 33* | 4 | -1 | -4 | -1 | 61* | 2.3* | 45*
Cc1c(-c2cc(Br)ccc2O)nc2cc3c(cc2c1C)OCO3 | . | 0 | . | 9 | -3 | . | . | . | .
Cn1c(NNC(=O)C(c2ccccc2)c2ccccc2)cc(=O)n(C)c1=O | 16 | -4 | 9 | -3 | -6 | . | . | . | .
O=c1[nH]c(=S)[nH]c2nc(-c3cccs3)cc(C(F)(F)F)c12 | . | 13* | . | -2 | -5 | -3 | 4 | -7 | 15*
SMILES | Runt-SMMHC FRET | VIM-2 inhibitor | Runt-CBFb FRET | RanGTP-Impb inh | IMP-1 inh-1 | IMP-1 inh-2 | VIM-2 FRET ctr | TEM-1 counter | VIM-2 confirm 2
Cc1nc(-c2ccccn2)nc(N(C)c2ccccc2)c1Cl | . | 21* | . | 3 | -6 | -5 | -52 | -6 | 34*
O=c1[nH]cc(COCc2ccccc2)c(=O)[nH]1 | -2 | -1 | -1 | 7 | -4 | . | . | . | .
Cc1cc(Nc2ccc(C)c(C)c2)n2nc(C)nc2n1 | -1 | 16* | -1 | -1 | -2 | -3 | 1 | -6 | 34*
Cn1c(/C=C/c2ccccc2)nc2ccccc2c1=O | . | 2 | . | 0 | 0 | . | . | . | .
COc1ccc(N2CCN(C(=O)c3c(C)nn(-c4ccccc4)c3C)CC2)cc1 | -5 | -1 | -2 | 0 | -2 | . | . | . | .
O=C(c1ccccc1)c1c[nH]c2ccccc12 | . | -1 | . | -1 | -3 | . | . | . | .
CN1CCN(C(=O)CSc2nc3c(c(=O)n(C)c(=O)n3C)n2C)CC1 | . | 76* | . | 4 | -2 | -4 | 2 | -7 | 79*
O=C(CC(C(=O)O)c1ccc(Cl)cc1Cl)c1ccc(Cl)cc1 (stereo not given) | . | 3 | . | 1 | 0 | . | . | . | .
CC(C)c1ccc(S(=O)(=O)c2cc3cc(Br)ccc3oc2=O)cc1 | -30 | 0 | -10 | 4 | -3 | . | . | . | .
CNS(=O)(=O)c1cccc(C(=O)OCc2cc(=O)oc3c(C)c(O)ccc23)c1 | . | 4 | . | 1 | -1 | . | . | . | .
Cc1c(OCC(=O)NC2CC(C)(C)NC(C)(C)C2)ccc2c1oc(=O)c1ccccc12 | . | 27* | . | 0 | 1 | -1 | 1 | -15 | 40*
Cc1cc(C)n(-c2nc(NCc3cccnc3)c3c4c(sc3n2)COC(C)(C)C4)n1 | -2 | 48* | 2 | . | -2 | -3 | -17 | 0 | 64*
CN1CCc2cc3c(c4c2[C@H]1[C@H](O)c1ccccc1-4)OCO3 | 79 | 17* | -150 | -2 | -2 | -3 | -16 | -4 | 24*
O=C(NCc1ccccc1)C(c1ccccn1)N(C(=O)c1csnn1)c1ccccc1F (stereo not given) | . | -3 | . | -9 | -2 | . | . | . | .
O=c1oc2c3c4c(cc2c2c1CCC2)OCCN4CCC3 | 53* | 14* | 83* | . | -2 | -3 | -34 | -10 | 37*
COc1cccc(-c2nc(CS(=O)(=O)CC(=O)NC3CCCCC3C)c(C)o2)c1 (stereo not given) | . | -3 | . | -1 | -4 | . | . | . | .
O=C(NCc1ccc(Cl)c(Cl)c1)C1CCCC1 | . | . | . | -1 | . | . | . | . | .
